Results on 21 compounds are retold here after ChEMBL document CHEMBL1177667, “Novel anti-viability ceramide analogs: design, synthesis, and structure-activity relationship studies of substituted (S)-2-(benzylideneamino)-3-hydroxy-N-tetradecylpropanamides” (Bioorg Med Chem, 2010).

The nature of assay [1]: Cytotoxicity against human MCF-7TN-R cells assessed as reduction in cell viability after 24 hrs by MTT assay. It counts as functional, cell-based. (In general: Tetrazolium dyes change colour on reduction, which living cells bring about.)
Another assay deals with HEK293. Put plainly: Cytotoxicity against HEK293 cells assessed as reduction in cell viability. It counts as cell-based. The conditions noted are these: Homo sapiens. The essentials:
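MTT viability assay on non-tumorigenic human kidney cells, run by the same protocol as the breast cancer line. Cells were seeded at […] per well in phenol-free DMEM with 5% FBS and left to adhere overnight. Compounds were given at 0.1–100 µM for 24 h, then MTT (5 mg/mL) for 4 h. Cells were lysed in 20% SDS/50% DMF and read at 550 nm (reference 630 nm). Mean ±SE of four independent experiments.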

Broadly, the IC50 is the concentration that gives 50% inhibition.

As for `CCCCCCCCCCCCCCNC(=O)[C@H](CO)/N=C/c1cccc(O)c1`, the IC50 amounted to 32.6 µM in assay [1] and 77.5 µM in the assay with HEK293.

Take `CCCCCCCCCCCCCCNC(=O)[C@H](CO)/N=C/c1ccccc1O`: the IC50 in assay [1] is 19 µM; with HEK293, 80.8 µM. Take `CCCCCCCCCCCCCCNC(=O)[C@H](CO)NCc1ccccc1[N+](=O)[O-]`: the IC50 in assay [1] is 29.4 µM. Still for that read-out and setting: under `CCCCCCCCCCCCCCNC(=O)[C@H](CO)NCc1ccccc1Cl` stands 43.7 µM. For the compound `CCCCCCCCCCCCCCNC(=O)[C@H](CO)/N=C/c1ccc(O)cc1`, the values for the IC50 (in assay [1]; in the assay on HEK293) were 19.3 µM and 71.7 µM, respectively.

In the case of `CCCCCCCCCCCCCCNC(=O)[C@H](CO)/N=C/c1ccccc1Cl`, the IC50 in assay [1] is 10.3 µM; with HEK293 it was 94.9 µM. On to `CCCCCCCCCCCCCCNC(=O)[C@H](CO)/N=C/c1ccc(OC)cc1`, for which the values for the IC50 (in assay [1]; with HEK293) were 28.1 µM and 81.7 µM, respectively.

In the case of `CCCCCCCCCCCCCCNC(=O)[C@H](CO)/N=C/c1ccccc1OC`, the IC50 is 12.5 µM in assay [1] and 79.2 µM in the assay with HEK293. As for `CCCCCCCCCCCCCCNC(=O)[C@H](CO)NCc1ccccc1OC`, the IC50 in assay [1] is 100 µM. The same measure, in the same setting: to `CCCCCCCCCCCCCCNC(=O)[C@H](CO)NCc1ccccc1O` belongs 75.3 µM. On to `CCCCCCCCCCCCCCNC(=O)[C@H](CO)/N=C/c1ccc([N+](=O)[O-])cc1`, for which the figures for the IC50 (in assay [1]; in the assay on HEK293) were 216 µM and 49.5 µM, respectively. Consider `CCCCCCCCCCCCCCNC(=O)[C@H](CO)/N=C/c1cccc([N+](=O)[O-])c1`, for which the IC50 in assay [1] is 104 µM; in the assay on HEK293, 82.7 µM. On to `CCCCCCCCCCCCCCNC(=O)[C@H](CO)/N=C/c1cccc(C)c1`, for which the IC50 in assay [1] was determined as 82.9 µM; in the assay with HEK293, 51.1 µM. For `CCCCCCCCCCCCCCNC(=O)[C@H](CO)/N=C/c1ccccc1C` the same measures were 87.7 µM and 81.1 µM. For `CCCCCCCCCCCCCCNC(=O)[C@H](CO)/N=C/c1ccc(C)cc1` the same measures were 102 µM and 47.3 µM. On to `CCCCCCCCCCCCCCNC(=O)[C@H](CO)/N=C/c1ccc(Cl)cc1`, for which the IC50 in assay [1] came out at 27.5 µM; with HEK293 it was 77.7 µM. For `CCCCCCCCCCCCCCNC(=O)[C@H](CO)/N=C/c1cccc(Cl)c1`, in that order: 24.1 µM and 77 µM.

Regarding `CCCCCCCCCCCCCCNC(=O)[C@H](CO)/N=C/c1cccc(OC)c1`, the values for the IC50 (in assay [1]; in the assay on HEK293) were 31.2 µM and 77.3 µM, respectively. For `CCCCCCCCCCCCCCNC(=O)[C@H](CO)/N=C/c1ccccc1[N+](=O)[O-]` the same measures were 21.7 µM and 82.6 µM.

As for `CCCCCCCCCCCCC/C=C/[C@@H](O)[C@H](CO)NC(=O)CCCCCCC`, in assay [1], the IC50 came out at 8.59 µM. On the same count and under the same terms, to `CCCCCCCCCCCCCCNC(=O)[C@H](CO)/N=C/c1ccccc1` belongs 7.67 µM.
